Experiments:
Canis familiaris = species: Canis familiaris; experiment: Evaluated for contraction of dog saphenous vein; type: functional, organism-based; conditions: Canis lupus familiaris, read-out: pA2 (converted)
Method in brief: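 Dog saphenous vein rings contracted with U 46619; antagonism expressed as pA2. Number of determinations = 1, with more than 12 rings per determination and a single drug concentration applied to each ring.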

Cavia porcellus [1] = species: Cavia porcellus; experiment: Inhibition of bronchoconstriction in guinea pigs; type: functional; conditions: Lung
Method in brief: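 Guinea pigs with cannulated trachea, ventilated at 40 strokes/min, given succinylcholine (1.0 mg/kg). Arachidonic acid priming dose 0.25 mg/kg iv, then 0.5 mg/kg iv. Test compound was then given as an iv bolus, with a 0.5 mg/kg AA challenge 5 min later. Peak insufflation pressure expressed as % of control. Five doses (0.1-1000 µg/kg), 6-8 animals per dose, ED50 derived.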

Cavia porcellus [2] = experiment: Ex vivo inhibition of U-46,619-induced aggregation of guinea pig platelets after peroral administration of 10 mg/kg dose at 1 hr time; type: functional; conditions: route oral
Method in brief: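 Fasted (12-16 h) male Hartley guinea pigs (350-400 g), 3-6 per group, dosed orally in a 3% fortified cornstarch suspension vehicle. At 1 h (or 6 h), animals under methoxyflurane anaesthesia were bled by cardiac puncture into citrate (0.0129 M final). PRP (500g, 7 min) was stirred 1 min at 37 °C, then U 46619 added. Result reported as EC50 drug-treated / EC50 vehicle.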

Homo sapiens [3] = species: Homo sapiens; experiment: Evaluated in vitro for the inhibition of U 46619 induced aggregation of platelet-rich plasma
Method in brief: (§1)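 Antagonism of aggregation induced by the PGH2/TxA2 mimetic U 46619, run in human washed platelets (WP) and in platelet-rich plasma (PRP); IC50 reported. Values come from one or two determinations.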

Homo sapiens [4] = species: Homo sapiens; experiment: In vitro inhibition of U 46619 induced aggregation of washed platelets; method in brief: as §1
Thromboxane-A synthase = target: T1, Thromboxane-A synthase (Homo sapiens, UniProt P24557); experiment: In vitro inhibition of Thromboxane A2 synthase
T1 sequence (P24557 whole entry): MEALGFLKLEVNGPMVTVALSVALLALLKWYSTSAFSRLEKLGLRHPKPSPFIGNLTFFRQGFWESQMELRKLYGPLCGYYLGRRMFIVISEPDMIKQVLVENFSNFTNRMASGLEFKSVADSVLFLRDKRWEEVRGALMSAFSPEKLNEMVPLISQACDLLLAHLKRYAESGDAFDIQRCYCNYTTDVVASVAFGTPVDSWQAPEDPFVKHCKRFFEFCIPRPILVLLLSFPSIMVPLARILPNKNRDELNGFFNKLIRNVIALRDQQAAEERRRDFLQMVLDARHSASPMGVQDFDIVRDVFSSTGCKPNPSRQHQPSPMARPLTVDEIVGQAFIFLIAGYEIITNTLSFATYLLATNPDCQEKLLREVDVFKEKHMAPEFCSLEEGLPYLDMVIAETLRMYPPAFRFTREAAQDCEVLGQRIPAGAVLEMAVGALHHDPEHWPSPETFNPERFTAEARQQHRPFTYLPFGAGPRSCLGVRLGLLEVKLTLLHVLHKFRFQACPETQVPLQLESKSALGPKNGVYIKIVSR

Homo sapiens [5] = species: Homo sapiens; experiment: In vitro inhibition of U 46619 induced aggregation of washed platelets(WP); method in brief: as §1
Cavia porcellus [6] = experiment: Ex vivo inhibition of U-46,619-induced aggregation of guinea pig platelets after peroral administration of 10 mg/kg dose at 6 hr time; type: functional; conditions: route oral
Method in brief: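 Male Hartley guinea pigs (350-400 g), fasted 12-16 h, dosed orally in 3% fortified cornstarch suspension vehicle; groups of three to six. At 6 h, cardiac-puncture blood drawn under methoxyflurane into citrate (0.0129 M final). PRP obtained at 500g, 7 min. PRP preincubated 1 min at 37 °C with stirring, then U 46619 added. Aggregation ratio = EC50 drug-treated/EC50 vehicle-treated.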

| Compound | Kb (Canis familiaris) [nM] | ED50 (Cavia porcellus [1]) [µg/kg] | Concentration ratio (Cavia porcellus [2]) | IC50 (Homo sapiens [3]) [nM] | IC50 (Homo sapiens [4]) [nM] | IC50 (Thromboxane-A synthase) [nM] | IC50 (Homo sapiens [5]) [nM] | Concentration ratio (Cavia porcellus [6]) |
| --- | --- | --- | --- | --- | --- | --- | --- | --- |
| O=C(O)CSC(CCCCNS(=O)(=O)c1ccc(Cl)cc1)CCCc1cccnc1 (centres undefined) | 0.269 | 7.42 | 33 | 400 | 6 | 2 |  |  |
| O=C(O)C(CCCCNS(=O)(=O)c1ccc(Cl)cc1)CCCc1cccnc1 (centres undefined) |  |  |  |  |  | 90 | 9300 |  |
| Cc1ccc(S(=O)(=O)NCCCCC(CCCc2cccnc2)CCC(=O)O)cc1 (centres undefined) | 1.55 |  |  | 15200 | 58 | 1 |  |  |
| O=S(=O)(NCCCCC(CCCc1cccnc1)CCC1N=NN=N1)c1ccc(Cl)cc1 (centres undefined) | 0.468 |  | 10 | 910 | 22 | 5 |  |  |
| NC(=O)CCC(CCCCNS(=O)(=O)c1ccc(Cl)cc1)CCCc1cccnc1 (centres undefined) |  |  |  |  | > 10000 | 60 |  |  |
| O=S(=O)(NCCCCC(CCCO)CCCc1cccnc1)c1ccc(Cl)cc1 (centres undefined) |  |  |  |  | 2360 | 70 |  |  |
| CC(C)(CC(CCCCNS(=O)(=O)c1ccc(Cl)cc1)CCCc1cccnc1)C(=O)O (centres undefined) | 1 |  | 8.7 | 3700 | 18 | 20 |  |  |
| O=C(O)CCCCO/N=C(/c1cccnc1)c1cccc(C(F)(F)F)c1 [RIDOGREL] |  | 48.3 | 5.6 |  |  |  |  |  |
| O=C(O)C(=O)NC(CCCCNS(=O)(=O)c1ccc(Cl)cc1)CCCc1cccnc1 (centres undefined) | 1.86 |  |  | 11300 | 590 | 150 |  |  |
| O=C(O)COC(CCCCNS(=O)(=O)c1ccc(Cl)cc1)CCCc1cccnc1 (centres undefined) |  |  | 2.6 | 1600 | 15 | 18 |  |  |
| [N-]=[N+]=Nc1ccc(S(=O)(=O)NCCCCC(CCCc2cccnc2)CCC(=O)O)cc1 (centres undefined) |  |  |  | 2000 | 35 | 4 |  |  |
| O=C(O)/C=C/C(CCCCNS(=O)(=O)c1ccc(Cl)cc1)CCCc1cccnc1 (centres undefined) |  |  |  | 770 | 70 | 10 |  |  |
| O=C(O)CCC(CCCCNS(=O)(=O)c1ccc(Cl)cc1)CCn1ccnc1 (centres undefined) | 34.7 |  |  |  | 1520 | 40 |  |  |
| O=C(O)CCC(CCCCNS(=O)(=O)c1ccc(Cl)cc1)CCCn1ccnc1 (centres undefined) | 5.5 |  |  | 3700 | 980 | 3 |  |  |
| O=C(O)CCC(C/C=C/c1cccnc1)CCCCNS(=O)(=O)c1ccc(Cl)cc1 (centres undefined) | 0.603 |  |  | 1190 | 27 | 7 |  |  |
| O=C(O)CCC(CCCCNS(=O)(=O)c1ccc(C(F)(F)F)cc1)CCCc1cccnc1 (centres undefined) |  |  |  | 610 | 230 | 2 |  |  |
| COc1ccc(S(=O)(=O)NCCCCC(CCCc2cccnc2)CCC(=O)O)cc1 (centres undefined) |  |  |  | 1340 | 220 | 3 |  |  |
| O=C(O)CCC(CCCCNS(=O)(=O)c1ccc(Cl)cc1)CCOc1cccnc1 (centres undefined) | 0.398 | 5.2 | >100 | 280 | 13 | 3 |  | >100 |
| CC(CC(CCCCNS(=O)(=O)c1ccc(Cl)cc1)CCCc1cccnc1)C(=O)O (centres undefined) | 1.48 |  | 9 | 2900 | 53 | 3 |  |  |
| O=C(O)CCC(CCCCNS(=O)(=O)c1ccc2ccccc2c1)CCCc1cccnc1 (centres undefined) |  |  |  | 2800 | 240 | 1.5 |  |  |
| Cc1ccncc1CCCC(CCCCNS(=O)(=O)c1ccc(Cl)cc1)CCC(=O)O (centres undefined) |  |  |  | 4860 | 6 | 1 |  |  |
| CCOC(=O)CCC(CCCCNS(=O)(=O)c1ccc(Cl)cc1)CCCc1cccnc1 (centres undefined) |  |  | 3 |  |  |  |  |  |
| O=C(O)CCC(CCCCNS(=O)(=O)c1ccc(F)cc1)CCCc1cccnc1 (centres undefined) |  |  |  | > 30000 | 108 | 1 |  |  |
| O=C(O)CC(CCCCNS(=O)(=O)c1ccc(Cl)cc1)CCCc1cccnc1 (centres undefined) | 3.72 |  |  |  | 200 | 7 |  |  |
| O=C(O)CCC(CCCCNS(=O)(=O)c1ccc(Cl)cc1)CCCc1cccnc1 (centres undefined) |  | 5.75 | 27.3 |  |  | 20 |  | 11.8 |
| O=C(O)CCC(CCCCNS(=O)(=O)c1ccc(Cl)cc1)CCCc1ccc[n+]([O-])c1 (centres undefined) | 7.41 |  |  | 8700 | 500 | 3 |  |  |
| CS(=O)(=O)c1ccc(S(=O)(=O)NCCCCC(CCCc2cccnc2)CCC(=O)O)cc1 (centres undefined) |  |  |  |  | > 10000 | 4 |  |  |
